By pIC50 is commonly meant −log10 of the IC50, conventionally taken in molar units.

This passage reports IC50 results from ChEMBL document CHEMBL1134289, “5-(Tryptophyl)amino-1,3-dioxoperhydropyrido[1,2-c]pyrimidine-based potent and selective CCK(1) receptor antagonists: structure-activity relationship studies on the central 1,3-dioxoperhydropyrido[1,2-c]pyrimidine scaffold” (J Med Chem, 2001).

For assay [1], the species on record is Rattus norvegicus. In words: Inhibition of amylase release stimulated by CCK-8 (0.1 nM) in dispersed rat pancreatic acini. The class given is functional. The essentials: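 Acini prepared by collagenase digestion (two 6-min incubations, 37 °C) in HEPES buffer pH 7.4, then suspended in buffer with theophylline, SBTI and BSA. Incubated 30 min at 37 °C under O2 with shaking, CCK-8 0.1 nM plus increasing compound levels. Released amylase taken as percent of acinar content; inhibition computed relative to vehicle and CCK-8 alone. Three to six experiments, in duplicate.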

Assay [2] concerns the target T1, Gastrin/cholecystokinin type B receptor (Rattus norvegicus, UniProt P30553).
T1 sequence (P30553 whole entry): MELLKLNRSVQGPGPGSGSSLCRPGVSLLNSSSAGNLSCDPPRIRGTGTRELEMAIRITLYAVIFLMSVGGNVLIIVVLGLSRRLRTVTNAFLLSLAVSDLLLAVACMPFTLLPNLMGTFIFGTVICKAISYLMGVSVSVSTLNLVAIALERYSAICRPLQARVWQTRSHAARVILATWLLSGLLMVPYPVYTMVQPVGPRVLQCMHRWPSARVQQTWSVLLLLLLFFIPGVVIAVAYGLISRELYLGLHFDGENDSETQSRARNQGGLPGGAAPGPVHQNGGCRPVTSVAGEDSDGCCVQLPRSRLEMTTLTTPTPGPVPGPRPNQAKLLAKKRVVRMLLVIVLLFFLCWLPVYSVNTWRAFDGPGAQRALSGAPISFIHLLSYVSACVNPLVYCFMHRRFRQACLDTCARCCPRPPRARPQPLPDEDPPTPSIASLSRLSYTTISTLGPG
In words: Inhibition of [3H]pCCK-8 binding to cholecystokinin type B receptor of rat cerebral cortex. The class given is tissue-based.

The target of assay [3] is T2, Cholecystokinin receptor type A (Rattus norvegicus, UniProt P30551).
T2 sequence (P30551 whole entry): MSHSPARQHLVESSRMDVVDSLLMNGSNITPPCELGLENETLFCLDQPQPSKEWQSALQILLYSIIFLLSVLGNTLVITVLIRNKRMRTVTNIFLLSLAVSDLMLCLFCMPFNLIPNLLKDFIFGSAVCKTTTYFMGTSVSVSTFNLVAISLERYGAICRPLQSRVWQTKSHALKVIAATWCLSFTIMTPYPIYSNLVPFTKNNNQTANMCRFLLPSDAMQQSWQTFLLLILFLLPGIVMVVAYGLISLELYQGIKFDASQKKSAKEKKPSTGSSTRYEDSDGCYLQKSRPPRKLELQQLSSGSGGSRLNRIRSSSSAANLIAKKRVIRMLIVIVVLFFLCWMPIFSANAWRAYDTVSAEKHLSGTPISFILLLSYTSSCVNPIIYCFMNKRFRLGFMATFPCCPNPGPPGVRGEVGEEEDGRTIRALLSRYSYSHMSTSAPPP
Put plainly: Inhibition of [3H]pCCK-8 binding to cholecystokinin type A receptor of rat pancreas. The method, boiled down:
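Rat pancreas homogenized in Pipes-HCl pH 6.5 with 30 mM MgCl2, centrifuged twice at 50000g, 4 °C. Membranes (0.2 mg protein/tube) incubated with 0.5 nM [3H]pCCK-8 plus bacitracin and SBTI (0.2 mg/mL each), 120 min, 25 °C. Seven test concentrations in triplicate; mean of at least three experiments.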

The target of assay [4] is T1, Gastrin/cholecystokinin type B receptor. Put plainly: Inhibition of [3H]pCCK-8 specific binding to cholecystokinin type B receptor in rat cerebral cortex. The class given is tissue-based. The essentials: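 Rat cerebral cortex homogenized in 50 mM Tris-HCl pH 7.4 with 5 mM MgCl2, centrifuged twice at 100000g, 4 °C. Membranes (0.45 mg protein/tube) incubated with 1 nM [3H]pCCK-8 and bacitracin 0.2 mg/mL, 60 min, 25 °C. Nonspecific binding defined by 1 µM CCK-8. Seven test concentrations in triplicate; at least three experiments.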

pIC50: −log10 of the molar value.

As to `CC(C)(C)OC(=O)N[C@@H](Cc1c[nH]c2ccccc12)C(=O)N[C@H]1CCCN2C(=O)N(Cc3ccccc3)C(=O)C[C@H]12`, the pIC50 in assay [1] is 7.11.

For `CC(C)(C)OC(=O)N[C@@H](Cc1c[nH]c2ccccc12)C(=O)N[C@H]1CCCN2C(=O)N(Cc3ccccc3)C(=S)C[C@H]12`, the pIC50 was 7.64 in assay [1] and under 5.00 in assay [2].

For `CC(C)(C)OC(=O)N[C@@H](Cc1c[nH]c2ccccc12)C(=O)N[C@@H]1CCCN2CN(Cc3ccccc3)CC[C@@H]12`, the values for the pIC50 in assay [3] and in assay [2] were under 6.00 and under 5.00, respectively.

With `CC(C)(C)OC(=O)N[C@@H](Cc1c[nH]c2ccccc12)C(=O)N[C@H]1CCCN2CN(Cc3ccccc3)C(=O)C[C@H]12`, the pIC50 is under 6.00 in assay [3] and under 5.00 in assay [2].

Regarding `CC(C)(C)OC(=O)N[C@@H](Cc1c[nH]c2ccccc12)C(=O)N[C@H]1CCCN2C(=S)N(Cc3ccccc3)C(=S)C[C@H]12`, the pIC50 was 6.05 in assay [3] and under 5.00 in assay [2].

As for `CC(C)(C)OC(=O)N[C@@H](Cc1c[nH]c2ccccc12)C(=O)N[C@@H]1CCCN2C(=S)N(Cc3ccccc3)C(=S)C[C@@H]12`, the pIC50 in assay [1] was 7.21; in assay [3], 8.87; in assay [2], under 5.00.

For the compound `CC(C)(C)OC(=O)N[C@@H](Cc1c[nH]c2ccccc12)C(=O)N[C@@H]1CCCN2CN(Cc3ccccc3)C(=O)C[C@@H]12`, the pIC50 in assay [3] was under 6.00; in assay [2], under 5.00.

With `CC(C)(C)OC(=O)N[C@@H](Cc1c[nH]c2ccccc12)C(=O)N[C@@H]1CCCN2C(=O)N(Cc3ccccc3)C(=S)C[C@@H]12`, the pIC50 in assay [1] is 8.37; in assay [3] it was 8.55; in assay [2] it was under 5.00.

For `CO[C@@H]1C[C@H]2[C@H](NC(=O)[C@H](Cc3c[nH]c4ccccc34)NC(=O)OC(C)(C)C)CCCN2C(=O)N1Cc1ccccc1`, the pIC50 was 6.43 in assay [3] and under 5.00 in assay [2].

For the compound `CC(C)(C)OC(=O)N[C@@H](Cc1c[nH]c2ccccc12)C(=O)N[C@@H]1CCCN2C(=O)N(Cc3ccccc3)CC[C@@H]12`, the pIC50 is under 6.00 in assay [3] and under 5.00 in assay [2].

Consider `CC(C)(C)OC(=O)N[C@@H](Cc1c[nH]c2ccccc12)C(=O)N[C@@H]1CCCN2C(=S)N(Cc3ccccc3)C(=O)C[C@@H]12`, for which the pIC50 is 7.48 in assay [1], 10.05 in assay [3] and under 5.00 in assay [2].

Turning to `CC(C)(C)OC(=O)N[C@@H](Cc1c[nH]c2ccccc12)C(=O)N[C@H]1CCCN2C(=S)N(Cc3ccccc3)C(=O)C[C@H]12`, the pIC50 in assay [3] is 6.08; in assay [2] it was under 5.00.

For `CC(C)(C)OC(=O)N[C@@H](Cc1c[nH]c2ccccc12)C(=O)N[C@@H]1CCCN2C(=O)N(Cc3ccccc3)C(=O)C[C@@H]12` [IQM-95333], the figures for the pIC50 in assay [4] and in assay [1] were under 5.00 and 9.19, respectively.
